Results taken from PubChem BioAssay.
The source made the active and inactive calls. Unless noted, how the calls were made is not given here.

Tests used:
[1] = biological target: Pantothenate synthetase (Mycobacterium tuberculosis (strain ATCC 25618 / H37Rv)) (UniProt P9WIL5); experiment: Recombinant Mtb pantothenate synthetase (PanC) inhibitors, coupled enzyme, confirmatory (AID 375); settings: coupled enzyme assay; at 10 µM, stronger effect = higher value;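 further: 0% = full reaction with vehicle and 100% = no enzyme background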
[2] = reducers of endogenous Her2 protein level, primary screen, SKBR3 breast tumor cells, AlphaScreen, ATP viability (AID 461;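 active means Her2 level under about 52% in both replicate screens, with viability over 70% of control, limit read from the data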;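 on Her2 level: lower value means less Her2 protein in the cells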;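 on viability: percent of carrier control wells set as 100% viability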); settings: 18-24 h, measured here: SKBR3 viability, ATP luminescence, at 10 µM
[3] = biological target: Receptor tyrosine-protein kinase erbB-2 (Homo sapiens) (UniProt P04626); experiment: as above; settings: 18-24 h, at 10 µM, stronger effect = lower value
[4] = SK-BR-3 cell growth inhibitors, pilot screen, 24 h, human (AID 572;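 active means viability at or below 10% of carrier control in both of two separate runs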;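 further: compound exposure lasted between 18 and 24 h rather than exactly 24 h; 100% = carrier-treated control wells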); settings: SK-BR-3 viability, CellTiter-Glo luminescence, at 10 µM, stronger effect = lower value
[5] = HUVEC growth inhibition – cell-based, human, primary screen (AID 575;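 active means viability at or below 30% in both replicate assays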;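 further: 100% = median of untreated cell wells with 0.1% DMSO on each plate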); settings: HUVEC proliferation, CellTiter-Glo luminescence, 72 h; at 10 µM; stronger effect = lower value
Procedure, shortened: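 Test system: HUVEC primary cells. Quantity: 1250 endothelial cells in each well. Dosing: single-point 10 µM, DMSO 0.1% final. Incubation: 72 h treatment at 37 °C. Measured by: CTG luminescence. Control set: DMSO cell controls and MePR drug controls. Plate: collagen-coated 384-well format.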

[6] = growth inhibitors of H69AR lung tumor, primary screen, human, duplicate replicates (AID 580;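 active means viability at or under a set limit in both replicates, limit being median viability minus 3 SD, cut at about 48% in these data, passing the limit was not always enough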;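 further: 100% = mean luminescence of untreated wells and 0% = no signal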); settings: H69AR lung tumor cells viability, ATP luminescence, 72 h; at 10 µM; stronger effect = lower value
[7] = reversal of MRP1-mediated doxorubicin resistance, pilot screen, H69AR cells, doxorubicin co-treatment (AID 601;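 active means viability loss from added drug above about 55%, and viability with drug at most 40%, in both replicates, limit read from the data, passing the limit was not always enough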); settings: CellTiter-Glo, 72 h, at 10 µM; for differential viability (reversal): stronger effect = higher value
[8] = 384-well plate pilot, post-Golgi transport modulator project, inhibition of yeast transport mutant growth (AID 636; in the data active means inhibition above about 31%); settings: absorbance 615 nm, about 18 h, stronger effect = higher value
[9] = growth suppression of yeast trafficking mutant, preliminary HTS, modulators of trafficking downstream of Golgi apparatus project, 1536-format plate, OD 615 nm (AID 637; in the data active means inhibition above about 30%); settings: yeast transport mutant growth, absorbance 615 nm, 18 h; stronger effect = higher value
[10] = H69AR cells + 2 uM doxorubicin, measured here: viability with 2 uM doxorubicin, stronger effect = lower value
[11] = H69AR cells, compound alone cytotoxicity

Sequence of Pantothenate synthetase (Mycobacterium tuberculosis (strain ATCC 25618 / H37Rv)) (P9WIL5 whole entry, looked up): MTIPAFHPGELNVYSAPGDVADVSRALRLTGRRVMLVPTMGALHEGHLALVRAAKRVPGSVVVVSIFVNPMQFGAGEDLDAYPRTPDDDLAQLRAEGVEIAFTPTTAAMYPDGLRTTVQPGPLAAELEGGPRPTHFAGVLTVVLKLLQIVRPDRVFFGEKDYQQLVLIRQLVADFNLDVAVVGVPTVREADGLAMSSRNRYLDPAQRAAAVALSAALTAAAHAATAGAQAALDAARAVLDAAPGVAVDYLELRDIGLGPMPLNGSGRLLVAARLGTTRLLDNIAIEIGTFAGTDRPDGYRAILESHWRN
Sequence of Receptor tyrosine-protein kinase erbB-2 (Homo sapiens) (P04626 whole entry, looked up): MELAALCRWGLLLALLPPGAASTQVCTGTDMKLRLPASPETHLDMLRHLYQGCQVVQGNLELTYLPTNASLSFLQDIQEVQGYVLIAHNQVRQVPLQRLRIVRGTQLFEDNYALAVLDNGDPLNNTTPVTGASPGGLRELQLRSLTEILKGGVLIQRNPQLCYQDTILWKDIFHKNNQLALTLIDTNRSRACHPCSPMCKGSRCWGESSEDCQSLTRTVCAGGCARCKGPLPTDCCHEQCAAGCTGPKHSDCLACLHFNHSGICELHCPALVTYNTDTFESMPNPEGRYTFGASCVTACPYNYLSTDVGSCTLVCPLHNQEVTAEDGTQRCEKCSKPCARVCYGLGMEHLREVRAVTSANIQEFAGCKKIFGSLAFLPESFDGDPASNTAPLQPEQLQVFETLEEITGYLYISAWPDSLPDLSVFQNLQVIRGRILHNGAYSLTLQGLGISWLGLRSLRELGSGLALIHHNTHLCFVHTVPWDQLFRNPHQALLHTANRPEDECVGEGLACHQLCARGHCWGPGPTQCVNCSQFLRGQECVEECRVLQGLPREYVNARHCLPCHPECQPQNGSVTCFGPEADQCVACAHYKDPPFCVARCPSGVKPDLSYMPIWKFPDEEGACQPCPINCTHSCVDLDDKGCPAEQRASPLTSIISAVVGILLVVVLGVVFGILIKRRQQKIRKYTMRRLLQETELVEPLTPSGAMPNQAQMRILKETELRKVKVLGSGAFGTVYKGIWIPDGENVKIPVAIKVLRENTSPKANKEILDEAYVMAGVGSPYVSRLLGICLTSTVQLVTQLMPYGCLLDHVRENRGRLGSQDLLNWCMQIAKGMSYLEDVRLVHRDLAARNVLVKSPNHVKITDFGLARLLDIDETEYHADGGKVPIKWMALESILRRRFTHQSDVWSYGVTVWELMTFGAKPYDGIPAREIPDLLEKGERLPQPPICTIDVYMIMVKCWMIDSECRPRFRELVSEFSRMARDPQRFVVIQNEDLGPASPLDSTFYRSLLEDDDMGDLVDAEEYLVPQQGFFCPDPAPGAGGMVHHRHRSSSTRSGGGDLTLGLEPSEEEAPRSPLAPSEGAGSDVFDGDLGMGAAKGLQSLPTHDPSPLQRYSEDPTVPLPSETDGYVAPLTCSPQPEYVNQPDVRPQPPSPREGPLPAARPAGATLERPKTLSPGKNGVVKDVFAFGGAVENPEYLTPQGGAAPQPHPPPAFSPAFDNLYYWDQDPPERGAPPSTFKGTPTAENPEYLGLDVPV

Row | Compound | inhibition [1] | viability [2] [%] | Her2 level [3] | viability [4] | viability [5] | viability [6] | differential viability (reversal) ([7]; H69AR cells + 2 uM doxorubicin) | viability [7, 10] [%] | viability [7, 11] [%] | inhibition [8] | inhibition [9]
1 | CN1CCC(N(C)c2ncnc3ccc(Br)cc23)CC1 | 0% (inactive) | 100 | 99.5% (inactive) | 100% (inactive) | 78.5% (inactive) | 87.9% (inactive) | -25.8% (inactive) | 114 | 87.9 | -6.1% (inactive) | 0.79% (inactive)
2 | Cc1cnn(C2CCN(C)CC2)c1N | 0% (inactive) | 97 | 96.5% (inactive) | 97% (inactive) | 102% (inactive) | 104% (inactive) | 5.52% (inactive) | 98.4 | 104 | 0.14% (inactive) | -5.41% (inactive)
3 | NC(=O)OCCSc1nnc(-c2cccc(C(N)=S)c2)o1 | 2% (inactive) | 103 | 88% (inactive) | 103% (inactive) | 108% (inactive) | 105% (inactive) | 13.7% (inactive) | 91 | 105 | -6% (inactive) | 0.65% (inactive)
4 | O=C1OCCC1NC1=NCCC1 (configuration not stated) | 0% (inactive) | 92 | 91% (inactive) | 92% (inactive) | 111% (inactive) | 100% (inactive) | 13.1% (inactive) | 87.1 | 100 | -0.78% (inactive) | -5.41% (inactive)
5 | C(#CCN1CCOCC1)COCC#Cc1ccccc1 | 0% (inactive) | 92.5 | 85.5% (inactive) | 92.5% (inactive) | 91.4% (inactive) | 101% (inactive) | 15.2% (inactive) | 85.3 | 101 | -5.41% (inactive) | 1.11% (inactive)
6 | C=CCn1c(O)c(C(C)=Nc2ccc(N(CC)CC)cc2)c(=O)[nH]c1=O | 1% (inactive) | 102 | 105% (inactive) | 102% (inactive) | 62.6% (inactive) | 16.3% (active) | -63.3% (inactive) | 79.7 | 16.3 | -2.08% (inactive) | -8% (inactive)
7 | CCN1CCN(C(=O)COc2cc(=O)n(CC)c3ccccc23)CC1 | 0% (inactive) | 80.5 | 104% (inactive) | 80.5% (inactive) | 89.2% (inactive) | 90.3% (inactive) | 22.7% (inactive) | 67.6 | 90.3 | 0.38% (inactive) | 0.67% (inactive)
8 | COc1ccc(CCn2c(O)c(C=NCc3cccnc3)c(=O)[nH]c2=O)cc1OC | 0% (inactive) |  |  | 63% (inactive) | 118% (inactive) | 95.4% (inactive) | 1.12% (inactive) | 94.3 | 95.4 | -4.67% (inactive) | 1.97% (inactive)
9 | Clc1ccc(CSC(Cn2ccnc2)c2ccc(Cl)cc2Cl)cc1 (configuration not stated) | 0% (inactive) | 136 | 59% (inactive) | 136% (inactive) |  |  | -14.6% (inactive) | 48.3 | 33.7 |  | 
10 | O=C(Cc1ccccc1)OC(COCc1ccccc1)CN1CCOCC1 (configuration not stated) | 3% (inactive) | 83 | 99% (inactive) | 83% (inactive) | 88.3% (inactive) | 94.2% (inactive) | 4.79% (inactive) | 89.4 | 94.2 | -7.47% (inactive) | -0.98% (inactive)
11 | CCN1c2nc3ccccn3c(=O)c2CC2(C(=O)N(C)C(=O)N(C)C2=O)C1C (configuration not stated) | 0% (inactive) |  |  | 119% (inactive) | 104% (inactive) | 96% (inactive) | 5.97% (inactive) | 90 | 96 | -9.18% (inactive) | 2.9% (inactive)
12 | CCCC(C)(COC(N)=O)COC(=O)NC(C)C (configuration not stated) | 0% (inactive) |  |  | 88% (inactive) | 86.4% (inactive) | 100% (inactive) | -3.16% (inactive) | 103 | 100 | -1.69% (inactive) | 4.17% (inactive)
